# Experimental data taken from ChEMBL document CHEMBL3102785, “Characterization of the congeners in the lantibiotic NAI-107 complex” (2014).
# Assays:
# Format in all cases: functional
# Staphylococcus aureus [1] = test: Antibacterial activity against methicillin-resistant Staphylococcus aureus ND035208 after 24 hrs by broth microdilution method
# Outline: (§1)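 Broth microdilution per CLSI in Müller Hinton broth with 20 mg/L CaCl2 and 10 mg/L MgCl2. Inoculum 5 × 10^5 cfu/mL, 24 h at 37 °C. Compounds dissolved in DMSO and diluted in medium just before testing. MIC taken as lowest concentration giving complete suppression of visible growth.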
# Staphylococcus aureus [2] = test: Antibacterial activity against methicillin-sensitive Staphylococcus aureus L819/ATCC 19636 after 24 hrs by broth microdilution method
# Outline: (§2)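 CLSI broth microdilution MIC in Müller Hinton broth with 20 mg/L CaCl2 and 10 mg/L MgCl2. Compounds were dissolved in DMSO and diluted in medium just before testing. Inoculum was 5 × 10^5 cfu/mL, incubated 24 h at 37 °C. MIC was the lowest concentration giving complete suppression of visible growth. Strains came from ATCC or an in-house collection (L-prefix).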
# Staphylococcus aureus [3] = test: Antibacterial activity against Staphylococcus aureus GISA L3798 after 24 hrs by broth microdilution method; outline: as §1
# Enterococcus faecium [4] = test: Antibacterial activity against Enterococcus faecium L568 expressing VanS gene after 24 hrs by broth microdilution method; outline: as §2
# Enterococcus faecalis [5] = test: Antibacterial activity against Enterococcus faecalis L559 expressing VanS gene after 24 hrs by broth microdilution method; outline: as §2
# Enterococcus faecalis [6] = test: Antibacterial activity against Enterococcus faecalis L560 expressing VanA gene after 24 hrs by broth microdilution method; outline: as §2
# Enterococcus faecium [7] = test: Antibacterial activity against Enterococcus faecium L569 expressing VanA gene after 24 hrs by broth microdilution method; outline: as §2
# Streptococcus pyogenes = test: Antibacterial activity against Streptococcus pyogenes L49 after 24 hrs by broth microdilution method
# Streptococcus pneumoniae = test: Antibacterial activity against Streptococcus pneumoniae ATCC 49619 after 24 hrs by broth microdilution method
compound,measurement,setting,value
C=C1NC(=O)[C@H](Cc2c[nH]c3ccc(Cl)cc23)NC(=O)[C@@H](NC(=O)/C(=C/C)NC(=O)[C@@H](N)C(C)C)CSC[C@@H](C(=O)N[C@@H]2C(=O)N3CCC[C@H]3C(=O)NCC(=O)N[C@H](C(=O)N[C@H](C(=O)N[C@H]3CSC[C@@H]4NC(=O)[C@H](CC(=O)O)NC(=O)[C@H](CSC[C@@H]5NC(=O)[C@H](Cc6ccccc6)NC(=O)[C@H](CS/C=C\NC5=O)NC4=O)NC(=O)CNC(=O)CNC(=O)CNC(=O)[C@@H]4CC(O)CN4C3=O)[C@@H](C)O)CSC2C)NC(=O)[C@H](CC(C)C)NC1=O (stereo not given in full),MIC,"Staphylococcus aureus [1]; ND035208, 24 h",1 µg/mL
same,MIC,"Staphylococcus aureus [2]; L819/ATCC 19636, 24 h",0.25 µg/mL
same,MIC,"Staphylococcus aureus [3]; GISA L3798, 24 h",2 µg/mL
same,MIC,"Enterococcus faecium [4]; L568, 24 h",4 µg/mL
same,MIC,"Enterococcus faecalis [5]; L559, 24 h",2 µg/mL
same,MIC,"Enterococcus faecalis [6]; L560, 24 h",2 µg/mL
same,MIC,"Enterococcus faecium [7]; L569, 24 h",4 µg/mL
same,MIC,"Streptococcus pyogenes; L49, 24 h",≤ 0.001 µg/mL
same,MIC,"Streptococcus pneumoniae; ATCC 49619, 24 h",0.03 µg/mL
C=C1NC(=O)[C@H](Cc2c[nH]c3ccccc23)NC(=O)[C@@H](NC(=O)/C(=C/C)NC(=O)[C@@H](N)C(C)C)CSC[C@@H](C(=O)N[C@@H]2C(=O)N3CCC[C@H]3C(=O)NCC(=O)N[C@H](C(=O)N[C@H](C(=O)N[C@H]3CSC[C@@H]4NC(=O)[C@H](CC(=O)O)NC(=O)[C@H](CSC[C@@H]5NC(=O)[C@H](Cc6ccccc6)NC(=O)[C@H](CS/C=C\NC5=O)NC4=O)NC(=O)CNC(=O)CNC(=O)CNC(=O)[C@@H]4CCCN4C3=O)[C@@H](C)O)CSC2C)NC(=O)[C@H](CC(C)C)NC1=O (stereo not given in full),MIC,"Staphylococcus aureus [1]; ND035208, 24 h",8 µg/mL
same,MIC,"Staphylococcus aureus [2]; L819/ATCC 19636, 24 h",4 µg/mL
same,MIC,"Staphylococcus aureus [3]; GISA L3798, 24 h",16 µg/mL
same,MIC,"Enterococcus faecium [4]; L568, 24 h",32 µg/mL
same,MIC,"Enterococcus faecalis [5]; L559, 24 h",64 µg/mL
same,MIC,"Enterococcus faecalis [6]; L560, 24 h",32 µg/mL
same,MIC,"Enterococcus faecium [7]; L569, 24 h",32 µg/mL
same,MIC,"Streptococcus pyogenes; L49, 24 h",≤ 0.03 µg/mL
same,MIC,"Streptococcus pneumoniae; ATCC 49619, 24 h",≤ 0.03 µg/mL
C=C1NC(=O)[C@H](Cc2c[nH]c3ccc(Cl)cc23)NC(=O)[C@@H](NC(=O)/C(=C/C)NC(=O)[C@@H](N)C(C)C)CSC[C@@H](C(=O)N[C@@H]2C(=O)N3CCC[C@H]3C(=O)NCC(=O)N[C@H](C(=O)N[C@H](C(=O)N[C@H]3CSC[C@@H]4NC(=O)[C@H](CC(=O)O)NC(=O)[C@H](CSC[C@@H]5NC(=O)[C@H](Cc6ccccc6)NC(=O)[C@H](CS/C=C\NC5=O)NC4=O)NC(=O)CNC(=O)CNC(=O)CNC(=O)[C@@H]4C(O)C(O)CN4C3=O)[C@@H](C)O)CSC2C)NC(=O)[C@H](CC(C)C)NC1=O (stereo not given in full),MIC,"Staphylococcus aureus [1]; ND035208, 24 h",1 µg/mL
same,MIC,"Staphylococcus aureus [2]; L819/ATCC 19636, 24 h",0.25 µg/mL
same,MIC,"Staphylococcus aureus [3]; GISA L3798, 24 h",1 µg/mL
same,MIC,"Enterococcus faecium [4]; L568, 24 h",4 µg/mL
same,MIC,"Enterococcus faecalis [5]; L559, 24 h",2 µg/mL
same,MIC,"Enterococcus faecalis [6]; L560, 24 h",1 µg/mL
same,MIC,"Enterococcus faecium [7]; L569, 24 h",4 µg/mL
same,MIC,"Streptococcus pyogenes; L49, 24 h",≤ 0.001 µg/mL
same,MIC,"Streptococcus pneumoniae; ATCC 49619, 24 h",0.015 µg/mL
GENTAMICIN,MIC,Staphylococcus aureus [1],> 128 µg/mL
same,MIC,Staphylococcus aureus [2],1 µg/mL
same,MIC,Staphylococcus aureus [3],0.02 µg/mL
same,MIC,Enterococcus faecium [4],16 µg/mL
same,MIC,Enterococcus faecalis [5],4 µg/mL
same,MIC,Enterococcus faecalis [6],4 µg/mL
same,MIC,Enterococcus faecium [7],16 µg/mL
same,MIC,Streptococcus pyogenes,16 µg/mL
same,MIC,Streptococcus pneumoniae,8 µg/mL
C=C1NC(=O)[C@H](Cc2c[nH]c3ccc(Cl)cc23)NC(=O)[C@@H](NC(=O)/C(=C/C)NC(=O)[C@@H](N)C(C)C)CSC[C@@H](C(=O)N[C@@H]2C(=O)N3CCC[C@H]3C(=O)NCC(=O)N[C@H](C(=O)N[C@H](C(=O)N[C@H]3CSC[C@@H]4NC(=O)[C@H](CC(=O)O)NC(=O)[C@H](CSC[C@@H]5NC(=O)[C@H](Cc6ccccc6)NC(=O)[C@H](CS/C=C\NC5=O)NC4=O)NC(=O)CNC(=O)CNC(=O)CNC(=O)[C@@H]4CCCN4C3=O)[C@@H](C)O)CSC2C)NC(=O)[C@H](CC(C)C)NC1=O (stereo not given in full),MIC,"Staphylococcus aureus [1]; ND035208, 24 h",4 µg/mL
same,MIC,"Staphylococcus aureus [2]; L819/ATCC 19636, 24 h",0.5 µg/mL
same,MIC,"Staphylococcus aureus [3]; GISA L3798, 24 h",4 µg/mL
same,MIC,"Enterococcus faecium [4]; L568, 24 h",8 µg/mL
same,MIC,"Enterococcus faecalis [5]; L559, 24 h",8 µg/mL
same,MIC,"Enterococcus faecalis [6]; L560, 24 h",4 µg/mL
same,MIC,"Enterococcus faecium [7]; L569, 24 h",8 µg/mL
same,MIC,"Streptococcus pyogenes; L49, 24 h",≤ 0.001 µg/mL
same,MIC,"Streptococcus pneumoniae; ATCC 49619, 24 h",0.03 µg/mL
